ChEMBL document CHEMBL1134464, “Synthesis, antimalarial activity, biomimetic iron(II) chemistry, and in vivo metabolism of novel, potent C-10-phenoxy derivatives of dihydroartemisinin” (J Med Chem, 2001)

Assays:
[1] = system: Plasmodium falciparum; assay: In vitro antimalarial activity against chloroquine-sensitive Plasmodium falciparum HB3; format: functional, organism-based
Method in brief: (§1)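 48-h [3H]hypoxanthine incorporation assay on P. falciparum cultured in human erythrocytes in RPMI 1640 with 25 mM HEPES, 32 mM NaHCO3 and 10% human serum, gassed 3% O2/4% CO2/93% N2. Assay at 2% parasitemia and 0.5% hematocrit, with DMSO stocks diluted in medium, run in triplicate. 0.5 μCi hypoxanthine added after 24 h at 37 °C, then 24 h more. IC50 interpolated from probit of log dose–response.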

[2] = system: Plasmodium falciparum; assay: In vitro antimalarial activity against chloroquine-resistant Plasmodium falciparum K1; format: functional, organism-based; method in brief: as §1
[3] = system: Mus musculus; assay: In vivo antimalarial activity against Plasmodium berghei; format: functional
[4] = system: Mus musculus; assay: In vivo antimalarial activity against Plasmodium yoelii when administered subcutaneously; format: functional; details: sc
[5] = system: Mus musculus; assay: In vivo antimalarial activity against Plasmodium berghei when administered perorally; format: functional; details: po
[6] = system: Plasmodium yoelii; assay: In vivo antimalarial activity against Plasmodium yoelii when administered subcutaneously; details: Mus musculus, sc
[7] = system: Plasmodium berghei; assay: In vivo antimalarial activity against Plasmodium berghei

| Structure (SMILES) | IC50 [1] | IC50 [2] | also measured |
| --- | --- | --- | --- |
| C[C@H]1[C@H](Oc2ccccc2)O[C@@H]2OC3(C)CC[C@H]4[C@H](C)CC[C@@H]1[C@@]24OO3 (single isomer, unassigned) | 2.61 nM | 2.97 nM |  |
| C[C@H]1[C@@H](Oc2ccccc2)O[C@@H]2OC3(C)CC[C@H]4[C@H](C)CC[C@@H]1[C@@]24OO3 (single isomer, unassigned) | 3.24 nM | 3.66 nM | ED50 [3]: 3.09 mg/kg |
| Cc1ccc(O[C@H]2O[C@@H]3OC4(C)CC[C@H]5[C@H](C)CC[C@@H]([C@H]2C)[C@@]35OO4)cc1 (single isomer, unassigned) | 3.24 nM | 3.92 nM |  |
| COc1ccc(O[C@@H]2O[C@@H]3OC4(C)CC[C@H]5[C@H](C)CC[C@@H]([C@H]2C)[C@@]35OO4)cc1 (single isomer, unassigned) | 3.32 nM | 3.86 nM |  |
| Cc1ccc(O[C@@H]2O[C@@H]3OC4(C)CC[C@H]5[C@H](C)CC[C@@H]([C@H]2C)[C@@]35OO4)cc1 (single isomer, unassigned) | 2.87 nM | 3.18 nM |  |
| C[C@H]1[C@@H](Oc2ccc(C(F)(F)F)cc2)O[C@@H]2OC3(C)CC[C@H]4[C@H](C)CC[C@@H]1[C@@]24OO3 (single isomer, unassigned) | 3.9 nM | 5.29 nM | ED90 [4]: 3.1 mg/kg; ED50 [3]: 2.12 mg/kg; ED50 [5]: 2.7 mg/kg; ED90 [5]: 5.4 mg/kg; ED50 [6]: 2.2 mg/kg |
| C[C@H]1[C@H](Oc2ccc(C(F)(F)F)cc2)O[C@@H]2OC3(C)CC[C@H]4[C@H](C)CC[C@@H]1[C@@]24OO3 (single isomer, unassigned) | 3.42 nM | 4.62 nM |  |
| C[C@H]1[C@H](Oc2ccc(F)cc2)O[C@@H]2OC3(C)CC[C@H]4[C@H](C)CC[C@@H]1[C@@]24OO3 (single isomer, unassigned) | 4.04 nM | 5.7 nM |  |
| COc1ccc(O[C@H]2O[C@@H]3OC4(C)CC[C@H]5[C@H](C)CC[C@@H]([C@H]2C)[C@@]35OO4)cc1 (single isomer, unassigned) |  | 4.58 nM |  |
| C[C@H]1[C@@H](Oc2ccc(F)cc2)O[C@@H]2OC3(C)CC[C@H]4[C@H](C)CC[C@@H]1[C@@]24OO3 (single isomer, unassigned) | 2.88 nM | 4.58 nM |  |
| CO[C@H]1O[C@@H]2O[C@@]3(C)CC[C@H]4[C@H](C)CC[C@@H]([C@H]1C)[C@@]24OO3 [ARTEMETHER] | 3.42 nM | 4.55 nM | ED50 [3]: 6.02 mg/kg |
| C[C@@H]1CC[C@H]2[C@@H](C)C(=O)O[C@@H]3O[C@@]4(C)CC[C@@H]1[C@]32OO4 [ARTEMISININ] | 9.67 nM | 11.2 nM |  |
| C[C@H]1[C@@H](O)O[C@@H]2O[C@@]3(C)CC[C@H]4[C@H](C)CC[C@@H]1[C@@]24OO3 [ARTENIMOL] |  |  | ED50 [7]: 1.95 mg/kg |
| C[C@H]1[C@H](OC(=O)CCC(=O)[O-])O[C@@H]2O[C@@]3(C)CC[C@H]4[C@H](C)CC[C@@H]1[C@@]24OO3.[Na+] [SODIUM ARESUNATE] |  |  | ED90 [4]: 13.5 mg/kg; ED50 [5]: 4 mg/kg; ED90 [5]: 13 mg/kg; ED50 [6]: 3.6 mg/kg |
